Data as given in ChEMBL document CHEMBL4706708, “Improving the solubility of anti-proliferative thieno[2,3-b]quinoline-2-carboxamides” (Bioorg Med Chem, 2021).
Converted amounts (≈) assume the structure as drawn.

Key:
[1] = Thermodynamic solubility of compound in water measured after 15 mins RP-HPLC analysis; format: physicochemical; details: read-out: Therm_solubility
HCT-116 = assay: Antiproliferative activity against human HCT-116 cells assessed as cell growth at 1 uM measured after 3 days by [3H]-thymidine incorporation assay relative to control; format: functional; details: HCT-116, 72 h, time 3 day, read-out: Activity
In short: (§1)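 HCT116 and MDA-MB-231 cells from ATCC, seeded at 3000 cells/well, exposed to inhibitor for three days; 0.04 µCi 3H-thymidine added per well 5 h before harvest onto glass fibre filters, incorporation counted by scintillation and expressed relative to untreated controls. Triplicate wells, at least two independent experiments. Single-point screen at 1 µM; IC50 determined from varying concentrations.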

MDA-MB-231 = assay: Antiproliferative activity against human MDA-MB-231 cells assessed as cell growth at 1 uM measured after 3 days by [3H]-thymidine incorporation assay relative to control; format: functional; details: MDA-MB-231, 72 h, time 3 day, read-out: Activity; in short: as §1

Compound	solubility thermodynamic at 0.25 h [1]	growth at 1 µM (HCT-116)	growth at 1 µM (MDA-MB-231)
Nc1c(C(=O)Nc2cccc3cnccc23)sc2nc3c(cc12)C(=O)CCC3	1.67 µg/mL (≈ 4.3 µM)	103%	107%
CC(=O)c1cc2c(N)c(C(=O)Nc3cccc(Cl)c3)sc2nc1C	1.52 µg/mL (≈ 4.22 µM)	101%	102%
Cc1nc2sc(C(=O)Nc3cccc4ncccc34)c(N)c2cc1C(C)O (stereo unspecified)	0.89 µg/mL (≈ 2.35 µM)	92%	112%
Nc1c(C(=O)Nc2cccc3cccnc23)sc2nc3c(cc12)CN(Cc1ccccc1)CC3	1.17 µg/mL (≈ 2.51 µM)	98.2%	104%
CC(=O)c1cc2c(N)c(C(=O)Nc3ccccc3Cl)sc2nc1C	0.13 µg/mL (≈ 0.361 µM)	87.3%	99.6%
CC(=O)c1cc2c(N)c(C(=O)Nc3cncc4ccccc34)sc2nc1C	0.09 µg/mL (≈ 0.239 µM)	96.2%	105%
Nc1c(C(=O)Nc2ccccn2)sc2nc3c(cc12)C(=O)CCC3	0.64 µg/mL (≈ 1.89 µM)	10.2%	27%
CC(=O)c1cc2c(N)c(C(=O)Nc3cccc4cnccc34)sc2nc1C	–	111%	99.8%
Nc1c(C(=O)Nc2cncc3ccccc23)sc2nc3c(cc12)C(=O)CCC3	0.71 µg/mL (≈ 1.83 µM)	97.8%	111%
Nc1c(C(=O)Nc2cccc3c2OCCO3)sc2nc3c(cc12)CN(Cc1ccccc1)CC3	2.1 µg/mL (≈ 4.44 µM)	88.2%	89.3%
Cc1nc2sc(C(=O)Nc3ccncc3)c(N)c2cc1C(C)O (stereo unspecified)	2.85 µg/mL (≈ 8.68 µM)	111%	113%
Nc1c(C(=O)Nc2cccc3cccnc23)sc2nc3c(cc12)C(=O)CCC3	0.44 µg/mL (≈ 1.13 µM)	101%	99.2%
Nc1c(C(=O)Nc2ccccc2)sc2nc3c(cc12)CNCC3	40.5 µg/mL (≈ 125 µM)	100%	89.7%
CC(=O)c1cc2c(N)c(C(=O)Nc3cccc(F)c3C)sc2nc1C	0.35 µg/mL (≈ 0.979 µM)	103%	114%
COc1cccc(NC(=O)c2sc3nc(C)c(C(C)=O)cc3c2N)c1C	1.52 µg/mL (≈ 4.11 µM)	96.8%	99.7%
CC(=O)c1cc2c(N)c(C(=O)Nc3cccc4ncccc34)sc2nc1C	1.3 µg/mL (≈ 3.45 µM)	93%	98.7%
Nc1c(C(=O)Nc2cccc3ccncc23)sc2nc3c(cc12)C(=O)CCC3	1.94 µg/mL (≈ 4.99 µM)	98.1%	115%
Cc1ccccc1NC(=O)c1sc2nc(C)c(C(C)O)cc2c1N (stereo unspecified)	29.5 µg/mL (≈ 86.5 µM)	99.9%	97.9%
Cc1nc2sc(C(=O)Nc3cccc4cnccc34)c(N)c2cc1C(C)O (stereo unspecified)	7.55 µg/mL (≈ 19.9 µM)	110%	102%
Cc1nc2sc(C(=O)Nc3cccc4cccnc34)c(N)c2cc1C(C)O (stereo unspecified)	–	110%	102%
Nc1c(C(=O)Nc2ccccc2Cl)sc2nc3c(cc12)CN(Cc1ccccc1)CC3	1.06 µg/mL (≈ 2.36 µM)	99.4%	99.8%
Cc1nc2sc(C(=O)Nc3cccc4c3OCCO4)c(N)c2cc1C(C)O (stereo unspecified)	3.06 µg/mL (≈ 7.94 µM)	58.4%	62.3%
Nc1c(C(=O)Nc2cccc3cnccc23)sc2nc3c(cc12)CN(Cc1ccccc1)CC3	1.12 µg/mL (≈ 2.41 µM)	110%	108%
Cc1nc2sc(C(=O)Nc3ccccc3)c(N)c2cc1C(C)O (stereo unspecified)	3.51 µg/mL (≈ 10.7 µM)	95.3%	107%
Nc1c(C(=O)Nc2ccc3c(c2)OCCO3)sc2nc3c(cc12)C(=O)CCC3	0.32 µg/mL (≈ 0.809 µM)	76.2%	102%
Cc1nc2sc(C(=O)Nc3ccccn3)c(N)c2cc1C(C)O (stereo unspecified)	5.43 µg/mL (≈ 16.5 µM)	96.5%	93.8%
Cc1nc2sc(C(=O)Nc3cncc4ccccc34)c(N)c2cc1C(C)O (stereo unspecified)	–	109%	106%
Nc1c(C(=O)Nc2cccc3ncccc23)sc2nc3c(cc12)CN(Cc1ccccc1)CC3	0.62 µg/mL (≈ 1.33 µM)	104%	91.3%
CN1CCc2nc3sc(C(=O)Nc4ccccc4)c(N)c3cc2C1	–	100%	91.2%
Nc1c(C(=O)Nc2ccc3c(c2)OCCO3)sc2nc3c(cc12)CN(Cc1ccccc1)CC3	0.7 µg/mL (≈ 1.48 µM)	83.2%	94.9%
